According to PMC4141080 (FEBS Open Bio, 2014):

Assays:
Type in all cases: biochemical, Aplysia kurodai
Settings in all cases: standard assay 37 °C; pH of kinetics not told
[1] = test system: ApAGL86 (86-kDa α-glucosidase); assay: fluorometric 4-methylumbelliferone release
Procedure, shortened: (§1)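 Each α-glucosidase was purified from sea hare digestive fluid. The fluid was squeezed from the stomach lumen, cut with 0–60% ammonium sulfate, then run through ion-exchange, phenyl-Sepharose, Sephacryl S-100 and Mono Q chromatography, with purity checked by SDS–PAGE. Substrate was 4-MU-α-glucoside. Released 4-methylumbelliferone was read fluorometrically (ex 365 nm, em 450 nm). One unit releases 1 μmol 4-methylumbelliferone/min at 37 °C.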

[2] = test system: ApAGL74 (74-kDa α-glucosidase); assay: fluorometric 4-methylumbelliferone release
Procedure, shortened: as §1

[3] = test system: ApAGL86 (86-kDa α-glucosidase); assay: glucose release
[4] = test system: ApAGL74 (74-kDa α-glucosidase); assay: glucose release
Procedure, shortened: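 The α-glucosidase was purified chromatographically from the ammonium sulfate (0–60%) fraction of stomach-lumen digestive fluid of sea hare. Glucose liberated from substrate was quantified with a glucose oxidase-based kit.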

Row | Compound | Km [1] | Km [2] | Km [3] | Km [4]
1 | Cc1cc(=O)oc2cc(O[C@H]3O[C@H](CO)[C@@H](O)[C@H](O)[C@H]3O)ccc12 [4MU-α-glucoside] | 0.412 ± 0.006 mM | 0.0479 ± 0.0106 mM |  | 
2 | OC[C@H]1O[C@H](OC[C@H]2OC(O)[C@H](O)[C@@H](O)[C@@H]2O)[C@H](O)[C@@H](O)[C@@H]1O (stereo partly shown) [Isomaltose] |  |  | 16.5 ± 0.05 mM | 14.2 ± 0.9 mM
3 | OC[C@H]1O[C@H](O[C@H]2[C@H](O)[C@@H](O)C(O)O[C@@H]2CO)[C@H](O)[C@@H](O)[C@@H]1O (stereo partly shown) [Maltose] |  |  |  | 4.98 ± 0.06 mM
4 | OC[C@H]1O[C@@](CO)(O[C@H]2O[C@H](CO)[C@@H](O)[C@H](O)[C@H]2O)[C@@H](O)[C@@H]1O [Sucrose] |  |  | 33.6 ± 1.55 mM | 31.7 ± 2.1 mM
